What was measured:
MDA-MB-231 [1] = experiment: Antiproliferative activity against human MDA-MB-231 cells assessed as reduction in cell viability measured after 48 hrs MTT assay; assay type: functional, cell-based; conditions: MDA-MB-231, 48 h
Method in brief: (§1)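 Cells (MDA-MB-231, MCF-7, MCF-10A, HT-29, A549) exposed to compounds for 48 h, then viability read by MTT. IC50 is the concentration giving 50% inhibition of viability. Means ± SD of three independent experiments.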

MCF7 = experiment: Antiproliferative activity against human MCF7 cells assessed as reduction in cell viability measured after 48 hrs MTT assay; assay type: functional, cell-based; conditions: MCF7, 48 h; method in brief: as §1
HT-29 = experiment: Antiproliferative activity against human HT-29 cells assessed as reduction in cell viability measured after 48 hrs MTT assay; assay type: functional, cell-based; conditions: HT-29, 48 h; method in brief: as §1
A549 [2] = experiment: Antiproliferative activity against human A549 cells assessed as reduction in cell viability measured after 48 hrs MTT assay; assay type: functional, cell-based; conditions: A549, 48 h; method in brief: as §1
MCF-10A = experiment: Cytotoxicity against human MCF10A cells assessed as reduction in cell viability measured after 48 hrs MTT assay; assay type: cell-based; method in brief: as §1
[3] = biological target: NAD(P)H dehydrogenase [quinone] 1 (Homo sapiens) (UniProt P15559); experiment: Substrate activity at human NQO1 assessed as amount of NADH oxidation assessed per umol NQO1
Chain of NAD(P)H dehydrogenase [quinone] 1 (Homo sapiens) (P15559 whole entry): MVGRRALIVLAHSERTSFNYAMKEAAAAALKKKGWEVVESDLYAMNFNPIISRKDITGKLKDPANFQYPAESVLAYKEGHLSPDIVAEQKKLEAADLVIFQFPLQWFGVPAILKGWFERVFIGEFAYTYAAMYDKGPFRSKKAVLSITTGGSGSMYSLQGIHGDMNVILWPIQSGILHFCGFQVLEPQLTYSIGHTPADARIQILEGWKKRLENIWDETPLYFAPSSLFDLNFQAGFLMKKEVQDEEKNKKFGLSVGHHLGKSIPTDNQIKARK
Method in brief: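 Quinones at 20 μM coincubated with NADH with and without human NQO1. Rate of NADH oxidation measured.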

A549 [4] = experiment: Induction of apoptosis in human A549 cells assessed as live cells at 2 uM measured after 24 hrs by annexinV-FITC/propidium iodide staining based flow cytometry (reference value: 95.5 %); assay type: functional
A549 [5] = experiment: Induction of apoptosis in human A549 cells assessed as early apoptotic cells at 2 uM measured after 24 hrs by annexinV-FITC/propidium iodide staining based flow cytometry (reference value: 0.25 %); assay type: functional
A549 [6] = experiment: Induction of apoptosis in human A549 cells assessed as late apoptotic cells at 2 uM measured after 24 hrs by annexinV-FITC/propidium iodide staining based flow cytometry (reference value: 3.70 %); assay type: functional
A549 [7] = experiment: Induction of apoptosis in human A549 cells assessed as necrotic cells at 2 uM measured after 24 hrs by annexinV-FITC/propidium iodide staining based flow cytometry (reference value: 0.54 %); assay type: functional
A549 [8] = experiment: Induction of ROS generation in human A549 cells at 2 uM measured after 24 hrs by DCFH-DA probe based flow cytometry (reference value: 4.92 %); assay type: functional
A549 [9] = experiment: Induction of apoptosis in human A549 cells assessed as live cells at 1 uM measured after 24 hrs by annexinV-FITC/propidium iodide staining based flow cytometry (reference value: 95.5 %); assay type: functional
A549 [10] = experiment: Induction of apoptosis in human A549 cells assessed as early apoptotic cells at 1 uM measured after 24 hrs by annexinV-FITC/propidium iodide staining based flow cytometry (reference value: 0.25 %); assay type: functional
A549 [11] = experiment: Induction of apoptosis in human A549 cells assessed as late apoptotic cells at 1 uM measured after 24 hrs by annexinV-FITC/propidium iodide staining based flow cytometry (reference value: 3.70 %); assay type: functional
A549 [12] = experiment: Induction of apoptosis in human A549 cells assessed as necrotic cells at 1 uM measured after 24 hrs by annexinV-FITC/propidium iodide staining based flow cytometry (reference value: 0.54 %); assay type: functional
A549 [13] = experiment: Induction of apoptosis in human A549 cells measured after 24 hrs by annexinV-FITC/propidium iodide staining based flow cytometry; assay type: functional, cell-based
A549 [14] = experiment: Potency index, ratio of BBI608 activity to test compound activity for induction of apoptosis in human A549 cells measured after 24 hrs by annexinV-FITC/propidium iodide staining based flow cytometry; assay type: functional
Method in brief: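 A549 cells given test compound or BBI608, each at 2 μM, for 24 h, then stained with Annexin V-FITC/propidium iodide for 15 min. Apoptosis rate by flow cytometry; the ratio compares rates at the same concentration.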

[15] = biological target: Signal transducer and activator of transcription 3 (Homo sapiens) (UniProt P40763); experiment: Inhibition of STAT3 phosphorylation in human MDA-MB-231 cells measured after 2 hrs by Western blot analysis; assay type: cell-based
Chain of Signal transducer and activator of transcription 3 (Homo sapiens) (P40763 whole entry): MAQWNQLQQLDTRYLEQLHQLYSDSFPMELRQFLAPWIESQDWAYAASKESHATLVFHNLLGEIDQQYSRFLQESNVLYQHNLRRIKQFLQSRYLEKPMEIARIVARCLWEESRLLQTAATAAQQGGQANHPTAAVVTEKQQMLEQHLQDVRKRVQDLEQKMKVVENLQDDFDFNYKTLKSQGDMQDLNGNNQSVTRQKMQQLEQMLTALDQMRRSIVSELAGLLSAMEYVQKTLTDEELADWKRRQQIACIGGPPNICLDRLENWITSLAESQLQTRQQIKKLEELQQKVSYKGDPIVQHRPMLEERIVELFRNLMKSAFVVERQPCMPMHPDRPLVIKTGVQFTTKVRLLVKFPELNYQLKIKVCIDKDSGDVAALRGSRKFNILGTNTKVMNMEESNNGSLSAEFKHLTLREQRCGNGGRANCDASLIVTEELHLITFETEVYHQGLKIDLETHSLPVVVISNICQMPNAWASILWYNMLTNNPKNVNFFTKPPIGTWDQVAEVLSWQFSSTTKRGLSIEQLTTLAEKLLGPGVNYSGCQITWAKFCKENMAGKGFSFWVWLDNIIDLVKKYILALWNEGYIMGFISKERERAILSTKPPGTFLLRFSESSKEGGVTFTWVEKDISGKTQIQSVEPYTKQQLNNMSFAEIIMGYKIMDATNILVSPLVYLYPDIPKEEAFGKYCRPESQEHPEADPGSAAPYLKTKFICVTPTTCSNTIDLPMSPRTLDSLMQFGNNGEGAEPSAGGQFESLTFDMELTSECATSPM
Method in brief: (§2)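 MDA-MB-231 cells incubated for 2 h with test compound at 2, 4 or 8 μM, or with DMSO vehicle. Phospho-STAT3 and total STAT3 detected by western blot.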

MDA-MB-231 [16] = experiment: Effect on total STAT3 level in human MDA-MB-231 cells at 2 to 8 uM measured after 2 hrs by Western blot analysis; assay type: cell-based; conditions: mda-mb-231, 2 h; method in brief: as §2
A549 [17] = experiment: Induction of ROS generation in human A549 cells at 2 uM measured after 24 hrs by DCFH-DA probe based flow cytometry relative to BBI608; assay type: functional

| IC50 (MDA-MB-231 [1]) | IC50 (MCF7) | IC50 (HT-29) | IC50 (A549 [2]) | Activity [3] | inhibition [15] | Structure (SMILES) | IC50 (MCF-10A) | Activity (A549 [4]) | Activity (A549 [5]) | Activity (A549 [6]) | Activity (A549 [7]) | Activity (A549 [8]) | Activity (A549 [9]) | Activity (A549 [10]) | Activity (A549 [11]) | Activity (A549 [12]) | Activity (A549 [13]) | Ratio (A549 [14]) | Activity (MDA-MB-231 [16]) | Ratio (A549 [17]) |
| --- | --- | --- | --- | --- | --- | --- | --- | --- | --- | --- | --- | --- | --- | --- | --- | --- | --- | --- | --- | --- |
| 5.81 µM | 3.31 µM | 3.8 µM | 2.83 µM | 112 µmol/min | – | CCc1nsc2c1C(=O)c1cccc(O)c1C2=O | 3.02 µM | – | – | – | – | – | – | – | – | – | – | – | – | – |
| 2.59 µM | 2.34 µM | 2.92 µM | 0.7 µM | 122 µmol/min | – | CCc1nsc2c1C(=O)c1ccccc1C2=O | 1.13 µM | – | – | – | – | – | – | – | – | – | – | – | – | – |
| > 40 µM | > 40 µM | > 40 µM | > 40 µM | 18 µmol/min | – | COc1ccc(-c2nsc3c2C(=O)c2cccc(OC)c2C3=O)cc1 | > 40 µM | – | – | – | – | – | – | – | – | – | – | – | – | – |
| 1.29 µM | 0.63 µM | 0.14 µM | 6.69 µM | 170 µmol/min | – | CC(=O)c1cc2c(o1)C(=O)c1ccccc1C2=O [NAPABUCASIN] | 0.54 µM | 94.4% | 0.16% | 4.98% | 0.45% | 23.5% | – | – | – | – | – | – | – | – |
| 0.23 µM | 0.64 µM | 3.03 µM | 1.69 µM | 180 µmol/min | – | Cc1nsc2c1C(=O)c1cccnc1C2=O | 0.88 µM | – | – | – | – | – | – | – | – | – | – | – | – | – |
| 22 µM | 12.1 µM | 28.8 µM | > 40 µM | 14.6 µmol/min | – | COc1cccc2c1C(=O)c1snc(-c3ccccc3)c1C2=O | 24.6 µM | – | – | – | – | – | – | – | – | – | – | – | – | – |
| > 40 µM | > 40 µM | > 40 µM | > 40 µM | 8.75 µmol/min | – | COc1ccc(-c2nsc3c2C(=O)c2c(OC)cccc2C3=O)cc1 | > 40 µM | – | – | – | – | 7.19% | – | – | – | – | – | – | – | – |
| 1.46 µM | 1.41 µM | 3.88 µM | 4.8 µM | 38.9 µmol/min | – | COc1ccc(-c2nsc3c2C(=O)c2cccc(O)c2C3=O)cc1 | 1.51 µM | – | – | – | – | – | – | – | – | – | – | – | – | – |
| 0.26 µM | 0.31 µM | 1.52 µM | 3.28 µM | 219 µmol/min | Dose-dependent effect | Cc1nsc2c1C(=O)c1ncccc1C2=O | 0.13 µM | 84.8% | 0.33% | 13.4% | 1.49% | 57.5% | 92.7% | 0.17% | 6.53% | 0.59% | Dose-dependent effect | 2.5 | Non-Toxic | 3 |
| 0.4 µM | 0.26 µM | 1.2 µM | 0.81 µM | 174 µmol/min | – | O=C1c2ncccc2C(=O)c2c(-c3ccccc3)nsc21 | 0.88 µM | – | – | – | – | – | – | – | – | – | – | – | – | – |
| 0.34 µM | 1.11 µM | 2.06 µM | 1.51 µM | 28.4 µmol/min | – | CCc1nsc2c1C(=O)c1cccnc1C2=O | 0.59 µM | – | – | – | – | – | – | – | – | – | – | – | – | – |
| 2.67 µM | 1.58 µM | 1.41 µM | 1.36 µM | 122 µmol/min | – | Cc1nsc2c1C(=O)c1cccc(O)c1C2=O | 1.37 µM | – | – | – | – | – | – | – | – | – | – | – | – | – |
| 0.73 µM | 1.82 µM | 40 µM | 2.77 µM | 209 µmol/min | – | COc1ccc(-c2nsc3c2C(=O)c2cccnc2C3=O)cc1 | 1.96 µM | – | – | – | – | – | – | – | – | – | – | – | – | – |
| 1.65 µM | 4.09 µM | 2.67 µM | 1.71 µM | 68 µmol/min | – | Cc1nsc2c1C(=O)c1ccccc1C2=O | 1.11 µM | – | – | – | – | – | – | – | – | – | – | – | – | – |
| 0.66 µM | 0.46 µM | 2.03 µM | 1.35 µM | 175 µmol/min | – | O=C1c2cccnc2C(=O)c2c(-c3ccccc3)nsc21 | 0.17 µM | – | – | – | – | – | – | – | – | – | – | – | – | – |
| 1.67 µM | 0.92 µM | 1.62 µM | 1.96 µM | 122 µmol/min | – | Cc1nsc2c1C(=O)c1c(O)cccc1C2=O | 0.92 µM | – | – | – | – | – | – | – | – | – | – | – | – | – |
| 10.3 µM | > 40 µM | 18.8 µM | 27.5 µM | 5.59 µmol/min | – | O=C1c2ccccc2C(=O)c2c(-c3ccccc3)nsc21 | 17.6 µM | – | – | – | – | – | – | – | – | – | – | – | – | – |
| 2.72 µM | 0.71 µM | 1.66 µM | 1.38 µM | 97.2 µmol/min | – | CCc1nsc2c1C(=O)c1c(O)cccc1C2=O | 3.06 µM | – | – | – | – | – | – | – | – | – | – | – | – | – |
| 1.53 µM | 0.36 µM | 0.91 µM | 1.38 µM | 91.8 µmol/min | – | CCc1nsc2c1C(=O)c1ncccc1C2=O | 0.17 µM | – | – | – | – | – | – | – | – | – | – | – | – | – |
| 35.2 µM | 37.5 µM | 36.8 µM | > 40 µM | 7.29 µmol/min | – | COc1ccc(-c2nsc3c2C(=O)c2ccccc2C3=O)cc1 | 29.3 µM | – | – | – | – | – | – | – | – | – | – | – | – | – |

Reference: ChEMBL document CHEMBL4622930, “Synthesis and biological evaluation of novel isothiazoloquinoline quinone analogues” (Bioorg Med Chem Lett, 2020)
